Bioassay records deposited in PubChem by The Scripps Research Institute Molecular Screening Center.
NPY-Y1 PAM-ag: human NPY-Y1 potentiation or agonism, primary screen; P25929; NPY-Y1 expressing cells, potentiator/agonist activation; activation, % at 3.6 µM; 220,000 tested, 0.37% active; AID 1304; in the data active = activation above about 33%, passing the limit was not always enough;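 note: cells stimulated with NPY at EC10 then isoproterenol at EC100; 0% = low agonist plus stimulus and 100% = saturating agonist plus stimulus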
Target sequence (P25929 whole entry, looked up): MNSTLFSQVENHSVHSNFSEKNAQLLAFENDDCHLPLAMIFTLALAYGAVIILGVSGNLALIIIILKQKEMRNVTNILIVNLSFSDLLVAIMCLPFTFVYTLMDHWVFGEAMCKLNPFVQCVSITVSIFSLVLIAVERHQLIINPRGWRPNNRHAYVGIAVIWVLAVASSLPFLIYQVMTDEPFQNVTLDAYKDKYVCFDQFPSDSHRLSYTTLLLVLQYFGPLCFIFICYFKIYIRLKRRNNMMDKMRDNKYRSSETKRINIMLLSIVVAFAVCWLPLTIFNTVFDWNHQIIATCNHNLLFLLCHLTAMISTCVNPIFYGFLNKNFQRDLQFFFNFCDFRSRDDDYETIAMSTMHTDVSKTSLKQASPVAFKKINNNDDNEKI
NPY Y2 blocker: blocks the human neuropeptide Y Y2 receptor | 140,000 tested, 0.99% active | inhibition, % at 2.7 µM | P49146 | NPY-Y2 expressing cells, antagonist mode; in the data active = inhibition above about 17%;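 note: 0% = vehicle with agonist challenge and 100% = reference antagonist with challenge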
NPY-Y1 antag: blocks the human neuropeptide Y Y1 receptor. inhibition, % at 3.6 µM. HEK293-CNG Y1 cells, membrane potential fluorescence; NPY at EC95, then isoproterenol. 200,000 tested, 1% active. AID 1040;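 active = inhibition above the campaign mean inhibition of all tested compounds plus 3 SD, cut at about 20% in these data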;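 note: 0% = DMSO wells given NPY plus isoproterenol and 100% = isoproterenol alone without NPY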
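Material: HEK293 cells with Y1 receptor plus CNG channel; times: compound incubation 1 h at room temperature, readout 45 min post-stimulation; signal: fluorescence, membrane potential probe; read-out basis: fluorescence ratio normalized to % inhibition between controls; benchmarks: full-block control isoproterenol-only wells, zero-block control NPY plus isoproterenol wells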
NPY2 pot ag: potentiates or activates human NPY-Y2 receptor; activation, % at 3.6 µM; 220,000 tested, 0.45% active; P49146; cells expressing NPY-Y2, potentiator/agonist read-out; in the data active = activation above about 27%;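 note: cells stimulated with NPY near EC25 plus isoproterenol at EC100; 0% = vehicle plus submaximal agonist and 100% = vehicle plus saturating agonist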
* hit, by the source's call; . = no result shown. A selection: hits, their analogues and other compounds. The true share with any hit is near 1.8%.

SMILES	NPY-Y1 PAM-ag	NPY Y2 blocker	NPY-Y1 antag	NPY2 pot ag
Cc1cccc(N2CCN(Cc3nc(-c4ccccc4Cl)oc3C)CC2)n1	-17.6	.	20.4*	-39.0
NC(=O)c1ccc(NC(=O)CSc2nnc(-c3ccccn3)n2N)cc1	4.2	.	-4.0	11.1
NNC(=O)CNC(c1ccccc1)c1cc(Br)ccc1NC(=O)c1cccc(Cl)c1 (stereo not given)	-0.4	-0.7	-1.5	-3.1
Cc1ccc(S(=O)(=O)NN2C(=O)/C(=C/c3cccn3C)SC2=S)cc1	-41.7	9.4	28.1*	-26.4
O=C(c1cnn2c(C(F)(F)F)cc(-c3ccco3)nc12)N1CCCCCC1	-18.9	4.7	0.6	-28.5
Cc1ccc(-n2c(C)cc(C=C(C#N)C#N)c2C)cc1	-25.2	18.2*	31.7*	-13.1
CCOc1ccccc1-c1nc(-c2ccc(NC(=O)Cc3ccccc3OC)cc2)no1	-25.9	1.4	3.8	-19.5
CN(C(=O)CSc1nc2c(c(=O)[nH]1)CCC2)c1ccccc1	10.0	.	9.2	-2.8
Fc1cccc(Cc2noc(CN3CCCN(C4Cc5ccccc5C4)CC3)n2)c1	-0.9	.	21.5*	-7.1
COc1cccc(CN(Cc2ccco2)C(c2ccc(F)cc2)c2nnnn2C(C)(C)C)c1 (stereo not given)	7.1	21.6*	31.1*	0.6
COCCNC(=O)CCCn1c(=O)c2cc(OC)c(OC)cc2n(CC(=O)Nc2ccc(F)cc2)c1=O	8.2	.	-1.7	3.5
CCOC(=O)CNc1c(-c2ccccc2)nc2ccc(Cl)cn12	5.4	-0.8	1.1	-11.9
COCCNCC(O)CON=C1c2ccccc2-c2ccccc21 (stereo not given)	101.3*	.	-4.8	92.0*
CCOC(=O)c1sc(=S)n(-c2ccccc2)c1N(C(C)=O)C(C)=O	8.4	.	-0.6	16.9
Cn1ncc(Cl)c1C(=O)Nc1cccc(Cl)c1	-11.4	1.4	1.2	3.5
O=C(C1CCN(S(=O)(=O)c2cccs2)CC1)N(c1ccccn1)C1CCCCC1	2.1	.	1.8	6.3
Cc1ccc2nc(-c3ccncc3)c(NC3CCCCC3)n2c1	14.4	.	-2.7	9.8
Cc1ccc(C)c(NC(=O)c2cc(-c3cccnc3)nc3ccccc23)c1	1.7	.	7.0	3.2
CCOc1ccc(-c2cc(C(=O)OC)nc3c2c(=O)n(C)c(=O)n3C)cc1	-16.3	.	.	-6.6
COc1ccc(N(C)S(=O)(=O)c2c(C)[nH]c(=O)[nH]c2=O)cc1	-0.2	2.0	-2.5	-6.0
CCOC(=O)Cn1c(=O)oc2cc(S(=O)(=O)Nc3c(C)cc(C)cc3C)ccc21	37.9*	0.1	-7.5	23.7
O=C(COc1cccc2cccnc12)Nc1ccccc1N1CCOCC1	16.6	.	-0.7	17.6
Cc1ccc(C(=O)C[n+]2ccc(-c3nnc4n3CCC4)cc2)cc1	-13.5	3.2	-1.0	12.1
CCOC(=O)C1CCN(c2ncnc3c2oc2ccc(Cl)cc23)CC1	-60.9	19.2*	17.9	-20.1
COc1ccc2[nH]cc(CC(=O)O)c2c1	-6.2	1.2	1.7	1.3
SMILES	NPY-Y1 PAM-ag	NPY Y2 blocker	NPY-Y1 antag	NPY2 pot ag
CN1CCN(C2=C(NS(=O)(=O)c3cccs3)C(=O)c3ccccc3C2=O)CC1	-1.7	.	.	-26.7
Cc1nn(-c2ccccc2)c2sc(C(=O)OCc3nnc(-c4ccccc4)o3)cc12	-8.1	1.6	0.9	-1.4
CCCCCCCCCCCCCCCC[n+]1cccc2ccccc21	-5.5	6.7	7.1	18.5
CCCSC(=O)N(CC)CC(=O)Nc1c(CC)cccc1CC	-22.9	19.8*	18.5	-23.7
Cn1ncc(Cl)c1C(=O)Nc1cccnc1	42.7*	4.8	-2.0	-4.3
Cc1ccc(N(C)S(=O)(=O)c2cccc(C(=O)Nc3nnc(C4CC4)s3)c2)cc1	22.4	.	-2.8	13.0
O=C(NC1CCCC1)C(c1ccccc1)N(Cc1ccco1)C(=O)Cc1cccs1 (stereo not given)	-32.5	39.4*	76.5*	-22.6
Cc1nn(C(C)(C)C)c(OC(=O)c2ccc3c(c2)OCO3)c1Sc1ccccc1	-33.5	29.5*	47.7*	-25.9
CCOC(=O)C1=NN(c2cccc(C)c2)C2(S1)SC(C(C)=O)=C(C)N2c1ccccc1 (stereo not given)	-30.3	31.7*	29.5*	-11.2
CC(C)N=c1scc(-c2ccco2)n1/N=C/c1ccc(O)c(O)c1	49.7	-6.0	-5.2	33.9*
CNC(=O)COC(=O)c1c2c(nc3ccccc13)CCC2	10.8	.	.	-0.9
COc1ccc(C(O)c2coc3ccc(O)c(CN(C)C)c23)cc1 (stereo not given)	106.6*	3.2	-21.4	100.4*
CN(C)/C=C(\C#N)C(=O)N/N=C/c1ccc(Cl)cc1	-6.3	.	-7.4	-8.9
Cc1ccc(-c2nnn(CC(=O)N(Cc3cccs3)C(C(=O)NC(C)(C)C)c3ccc(C)o3)n2)o1 (stereo not given)	-112.5	39.6*	35.1*	-80.5
COc1cc(OC)c(N(C)S(=O)(=O)c2cccc(C(=O)Nc3nnc(C4CC4)s3)c2)cc1Cl	70.8*	.	.	56.2*
CC(C)COP(=O)(OCC(C)C)C(Nc1ccccc1)c1ccc(F)cc1 (stereo not given)	-12.4	22.6*	31.3*	1.4
COc1ccc(-c2cc(N)n(S(=O)(=O)c3c(F)c(F)c(F)c(F)c3F)n2)cc1OC	-89.6	98.5*	87.4*	-27.1
CNCc1ccccc1OCC(=O)Nc1ccccc1OC	104.6*	6.2	-0.8	36.9*
COC(=O)[C@H]1C[C@@H]1[C@H](NC(=O)c1cnccn1)c1ccccc1	22.7	0.7	1.7	83.5*
CCOc1ccccc1NC(=O)c1ccccc1-c1nc(-c2ccccc2)no1	-79.9	17.8*	25.5*	-40.3
O=C1C(NS(=O)(=O)c2cccs2)=C(N2CCN(Cc3ccccc3)CC2)C(=O)c2ccccc21	59.6*	.	.	39.7*
CCOC(=O)c1cnc2ccc(OCC)cc2c1NCc1ccccc1	-198.9	65.7*	69.7*	-66.6
COc1ccc(CC(=O)N2CCN(C(=O)Cc3ccc(OC)cc3)CC2)cc1	4.7	2.5	3.4	20.1
CNC(=O)CSc1nnc(-c2ccccn2)n1Cc1ccco1	16.2	.	.	20.8
O=C(Cn1nc(CNc2ccc(Cl)cc2)[n+]2c1CCCCC2)c1ccccc1	-9.6	-0.5	1.4	-1.8
SMILES	NPY-Y1 PAM-ag	NPY Y2 blocker	NPY-Y1 antag	NPY2 pot ag
O=S(=O)(Nc1ccc(N=Nc2ccc(O)c3ccccc23)cc1)c1ccccc1	73.0*	-8.2	-13.0	61.9*
CCC(=O)N1CCc2cc(S(=O)(=O)N(CC)c3cccc(C)c3)ccc21	12.6	4.5	2.3	-5.6
CCCCCCOc1ccc(/C(N)=N/O)cc1	83.7*	3.3	-10.7	99.3*
Cc1ccc(NC(=O)NC(=O)CN2C(=O)NC3(CCCCCCC3)C2=O)c(C)c1	39.5*	4.7	7.8	-5.6
CN(Cc1ccc(F)cc1)C(=O)COc1ccccc1-c1ccccc1	-1.5	7.8	5.7	2.1
O=c1[nH]c2cc(Cl)c([N+](=O)[O-])nc2[nH]1	-61.2	17.8*	22.1*	-14.7
CCn1nc(C(=O)Nc2ccccc2C)c(Cl)c1Cl	-31.3	6.2	8.1	-39.3
Cc1cc(NC(=O)c2c(F)cccc2F)n(-c2nc3ccccc3[nH]2)n1	-17.0	8.0	-1.1	-5.7
CC(=O)n1cc(N(C(=O)CCl)c2ccc(Cl)cc2)c2ccccc21	66.3*	.	.	50.5*
